The test system of assay [1] is Glycine max. In words: Inhibition of soybean LOX assessed as reduction in conversion of sodium linoleate to 13-hydroperoxylinoleic acid at 1 x 10^-4 M relative to control. A digest of the protocol:
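Soybean lipoxygenase incubated at room temperature with sodium linoleate (0.1 mM) and test compound (DMSO stocks); formation of 13-hydroperoxylinoleic acid read at 234 nm. Single-point screening at 1 × 10^-4 M; IC50 from several concentrations. At least triplicate.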

A short description of assay [2]: Growth inhibition of human MIAPaCa2 cells after 72 hrs by MTT assay. In kind it is functional, cell-based. To be noted: MIA PaCa-2, 72 h. In general terms: Tetrazolium assays rely on reduction of a dye to a coloured formazan, in cell work by metabolically active cells.
Assay [3] is described as follows: Growth inhibition of human NCI-H460 cells after 72 hrs by MTT assay. In kind it is functional, cell-based. To be noted: NCI-H460, 72 h. The method in brief:
(§1)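 Modified NCI DTP protocol: cells in DMEM with 10% FBS, 2 mM glutamine, antibiotics, 37 °C, 5% CO2; seeded 1 × 10^4 to 3 × 10^4 cells/ml on day 0, exposed to five 10-fold dilutions (10^-8 to 10^-4 M) for 72 h; solvent control. MTT read-out; quadruplicate points in three experiments; IC50 by linear regression of growth percentages bracketing 50%.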

A short description of assay [4]: Growth inhibition of human SW620 cells after 72 hrs by MTT assay. To be noted: SW-620, 72 h. Type of assay: functional, cell-based. A digest of the protocol:
as §1

A short description of assay [5]: Antioxidant activity assessed as DPPH radical scavenging activity at 100 uM after 60 mins relative to control. Type of assay: functional. The method in brief:
(§2)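 Compound in DMSO added to DPPH in absolute ethanol, 0.1 mM final; absorbance at 517 nm after 20 and 60 min at room temperature. At least triplicate.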
Background: Loss of DPPH colour is used to gauge radical scavenging.

The nature of assay [6]: Growth inhibition of mouse L1210 cells after 72 hrs by MTT assay. In kind it is functional, cell-based. To be noted: L1210, 72 h.
A short description of assay [7]: Growth inhibition of human HeLa cells after 72 hrs by MTT assay. In kind it is functional, cell-based.
The nature of assay [8]: Growth inhibition of human CEM cells after 72 hrs by MTT assay. In kind it is functional, cell-based. To be noted: CCRF-CEM.
Assay [9] is described as follows: Growth inhibition of human Molt4/C8 cells after 72 hrs by MTT assay. In kind it is functional, cell-based. To be noted: MOLT-4, 72 h.
Assay [10] can be described thus: Antioxidant activity assessed as inhibition of AAPH-induced linoleic acid lipid peroxidation at 1 x 10^-4 M by UV-absorbance method relative to control. In kind it is functional. The method in brief: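 Linoleic acid peroxidation: 16 mM sodium linoleate dispersion in 0.05 M phosphate buffer pH 7.4 at 37 °C under air, initiated by AAPH (40 mM solution); compound at 1 × 10^-4 M; oxidation followed at 234 nm. At least triplicate.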

Assay [11] can be described thus: Growth inhibition of human MCF7 cells after 72 hrs by MTT assay. Type of assay: functional, cell-based. To be noted: MCF7, 72 h. A digest of the protocol: as §1
Assay [12] is described as follows: Antioxidant activity assessed as DPPH radical scavenging activity at 100 uM after 20 mins relative to control. Type of assay: functional. The method in brief:
as §2

The results in this text go back to ChEMBL document CHEMBL3875163, “Novel urea and bis-urea primaquine derivatives with hydroxyphenyl or halogenphenyl substituents: Synthesis and biological evaluation” (Eur J Med Chem, 2016).

By inhibition is commonly meant the relative decrease from the control value, in per cent. Usually IC50 stands for the concentration that inhibits the measured activity by half. Higher therefore signals weaker potency. Regarding `COc1cc(NC(C)CCCNC(=O)Nc2ccc(F)cc2)c2ncccc2c1` (stereo unspecified), the inhibition in [1] is 39.8%; in assay [10], 64.4%. The IC50 worked out at 21 µM in assay [2]; 26 µM in assay [3]; 25 µM in [4]; 18 µM in assay [6]; 20 µM in [7]; 26 µM in [8]. Further, the IC50 in assay [9] was 24 µM; in [11] it was 26 µM. Besides, the Activity in assay [5] was found to be 24.7%.
For the molecule `COc1cc(NC(C)CCCNC(=O)Nc2cccc(Cl)c2)c2ncccc2c1` (stereo unspecified), the figures for the inhibition in [1] and in assay [10] were 11.8% and 84.1%, respectively. Besides, the IC50 in assay [2] amounted to 21 µM; in [3], 37 µM; in assay [4] it was 26 µM; in assay [6], 17 µM; in assay [7], 17 µM; in assay [8] it was 22 µM. For the same molecule, the half-inhibitory concentration (IC50) in assay [9] turned out to be 21 µM; in [11] it was 11 µM. In assay [5], the Activity was 35.7%.
On to `COc1cc(NC(C)CCCNC(=O)NNC(=O)Nc2cccc(C(F)(F)F)c2)c2ncccc2c1` (stereo unspecified), for which the inhibition in assay [1] turned out to be 51.4%; in assay [10] it was 52.6%. In addition, the concentration for half-maximal inhibition (IC50) stood at 5.6 µM in assay [2]; 20 µM in [3]; 21 µM in [4]; 4 µM in assay [6]; 4.9 µM in [7]; 6.9 µM in assay [8]. Further, the IC50 in [9] came to 36 µM; in [11], 0.19 µM. For the same molecule, the figures for the Activity in assay [5] and in [12] were 91.2% and 98.3%, respectively.
Take `Cc1c(C)c2c(c(C)c1O)CCC(C)(C(=O)O)O2` (stereo unspecified): in [10], the inhibition is 76%.
As for `COc1cc(NC(C)CCCNC(=O)Nc2cccc(F)c2)c2ncccc2c1` (stereo unspecified), the inhibition is 44.6% in assay [1] and 74.3% in assay [10]. Also, the IC50 in assay [2] turned out to be 22 µM; in assay [3], 24 µM; in assay [4], 27 µM; in [6], 19 µM; in [7], 18 µM; in assay [8], 21 µM. For the same molecule, the IC50 was determined as 23 µM in [9] and 18 µM in assay [11]. The Activity in [5] was determined as 26%.
As to `COc1cc(NC(C)CCCNC(=O)NNC(=O)Nc2cccc(Cl)c2)c2ncccc2c1` (stereo unspecified), the inhibition was found to be 48.4% in assay [1] and 70.8% in [10]. For the same molecule, the IC50 in assay [2] stood at 74 µM; in assay [3], 32 µM; in assay [4], 25 µM; in [6], 27 µM; in [7], 44 µM; in assay [8], 81 µM. For the same molecule, the IC50 in assay [9] was 93 µM; in assay [11], 0.22 µM. The results for the Activity in [5] and in assay [12] were 95.1% and 97.9%, respectively.
`COc1cc(NC(C)CCCNC(=O)Nc2cccc(C(F)(F)F)c2)c2ncccc2c1` (stereo unspecified): the inhibition in [1] was 48.3%; in [10], 71.8%. For the same molecule, the IC50 stood at 17 µM in [2]; 21 µM in assay [3]; 22 µM in [4]; 9.2 µM in assay [6]; 14 µM in assay [7]; 19 µM in assay [8]. Further, the IC50 was 20 µM in assay [9] and 3.3 µM in assay [11]. Also, the Activity is 47.7% in assay [5] and 31.3% in assay [12].
With `COc1cc(NC(C)CCCNC(=O)NNC(=O)Nc2ccc(Br)cc2)c2ncccc2c1` (stereo unspecified), the inhibition in assay [1] came to 28%. For the same molecule, the IC50 in assay [2] turned out to be 231 µM; in [3] it was 27 µM; in [4], 17 µM; in assay [6] it was 51 µM; in [7] it was 101 µM; in [8] it was 110 µM. The IC50 in assay [9] is 209 µM; in assay [11] it was 0.1 µM. Moreover, the figures for the Activity in assay [5] and in assay [12] were 99% and 96.9%, respectively.
